# Reference: PMC3611965 (Nuclear medicine and biology, 2012)
# Where “and” joins values, the source holds several entries; their conditions need not be identical. Identical values can stand only once.
# Assays:
# FAAH [1] = target: T1, FAAH (Mus musculus, UniProt O08914); test: in vivo competitive ABPP of brains of treated mice; details: C57Bl/6 mice, 10 mg/kg i.p. or p.o., 1 h, gel-based ABPP
# T1 sequence (O08914 1-579): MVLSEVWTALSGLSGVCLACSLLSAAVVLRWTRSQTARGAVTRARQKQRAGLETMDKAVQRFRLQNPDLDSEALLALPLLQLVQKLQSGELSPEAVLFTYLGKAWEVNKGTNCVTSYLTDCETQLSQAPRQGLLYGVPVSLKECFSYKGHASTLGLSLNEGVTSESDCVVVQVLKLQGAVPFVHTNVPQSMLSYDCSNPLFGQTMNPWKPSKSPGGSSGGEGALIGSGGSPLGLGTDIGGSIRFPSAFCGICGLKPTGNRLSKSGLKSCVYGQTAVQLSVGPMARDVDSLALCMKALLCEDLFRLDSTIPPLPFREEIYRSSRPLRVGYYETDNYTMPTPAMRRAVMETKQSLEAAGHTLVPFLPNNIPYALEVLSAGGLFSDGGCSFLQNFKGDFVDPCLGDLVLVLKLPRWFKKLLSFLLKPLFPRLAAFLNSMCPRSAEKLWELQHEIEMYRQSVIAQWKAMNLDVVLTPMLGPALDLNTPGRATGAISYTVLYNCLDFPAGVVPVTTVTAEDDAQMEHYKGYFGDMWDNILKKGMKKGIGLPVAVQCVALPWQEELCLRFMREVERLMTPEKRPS
# Summary of the method: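 Wild-type C57Bl/6J mice got test compound or vehicle (18:1:1 PBS:Emulphor:ethanol) and were killed after 1 h. Half-brains were frozen in liquid N2, washed in cold PBS, dounce-homogenized and sonicated, then spun at 1000×g (10 min, 4 °C) and 145,000×g (45 min, 4 °C) into soluble and membrane fractions. These were diluted to 1 mg/mL and labelled with FP-Rh (30 min, 37 °C) for SDS-PAGE fluorescence profiling.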
# [2] = MDCK passive permeability; type: in vitro ADME; details: dog
# MDR1 = MDR1 (Homo sapiens, UniProt P08183); test: MDR1 efflux ratio; type: in vitro ADME; details: MDCK-MDR1
# FAAH [3] = target: T1, FAAH; test: in vitro competitive ABPP; type: biochemical
# Summary of the method: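 Wild-type C57Bl/6J mouse brain membrane fractions (1 mg/mL total protein) were preincubated with varying test compound concentrations for 30 min at 37 °C. FP-Rh was then added (50 μM stock in DMSO) for another 30 min at 37 °C. Samples were quenched in SDS loading buffer and run on SDS-PAGE with in-gel fluorescence scanning. IC50 was calculated from band fluorescence.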
# FAAH [4] = target: T2, FAAH (Rattus norvegicus, UniProt P97612); test: brain biodistribution of [18F]PF-9811 in rats, baseline and blocked; type: in vivo; details: for SUV±standard deviation, Bone: N=2; for SUV±standard deviation, Blood / SUV±standard deviation, Brain stem / SUV±standard deviation, Cerebellum / SUV±standard deviation, Cortex / SUV±standard deviation, Hippocampus / SUV±standard deviation, Hypothalamus / SUV±standard deviation, Liver / SUV±standard deviation, Rest of brain / SUV±standard deviation, Striatum / SUV±standard deviation, Thalamus: N=4
# T2 sequence (P97612 1-579): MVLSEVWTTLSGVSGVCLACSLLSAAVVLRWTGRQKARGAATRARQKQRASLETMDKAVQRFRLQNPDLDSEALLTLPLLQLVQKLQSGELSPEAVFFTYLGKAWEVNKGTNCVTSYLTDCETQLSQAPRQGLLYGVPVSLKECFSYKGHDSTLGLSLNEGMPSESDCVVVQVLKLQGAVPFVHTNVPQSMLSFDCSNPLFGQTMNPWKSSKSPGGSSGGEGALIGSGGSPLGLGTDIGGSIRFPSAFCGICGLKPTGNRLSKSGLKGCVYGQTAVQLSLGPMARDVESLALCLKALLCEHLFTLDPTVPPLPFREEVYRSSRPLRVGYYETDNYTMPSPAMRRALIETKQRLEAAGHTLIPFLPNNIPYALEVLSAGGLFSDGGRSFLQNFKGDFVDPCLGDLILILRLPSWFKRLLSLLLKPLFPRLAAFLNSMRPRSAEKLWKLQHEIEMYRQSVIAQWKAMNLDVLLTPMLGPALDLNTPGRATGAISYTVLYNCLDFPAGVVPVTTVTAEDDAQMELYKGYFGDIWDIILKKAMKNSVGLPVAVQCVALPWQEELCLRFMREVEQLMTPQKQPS
# FAAH [5] = target: T2, FAAH; test: dynamic PET imaging in rats, baseline and blocked; type: in vivo
# Summary of the method: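 Male Sprague–Dawley rats (345±28 g) with jugular vein cannulas, held under ~2% isoflurane/O2 with respiration kept at 45–65 breaths/min and heat-lamp warming. The 18F-labelled test compound was given IV via tail vein (1.5462±0.4130 mCi) and brain scanned dynamically for 90 min in 16 frames. Blocked rats received an FAAH inhibitor 1 mg/kg p.o. 1 h before. Blood and plasma were sampled at 1–90 min. Images were atlas-registered for TACs and SUV.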
# log P7.4 measurement = type: physicochemical; details: n-octanol/DPBS pH 7.4; measured in quadruplicate
# Summary of the method: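 18F-labelled test compound (15–30 μCi) was partitioned between presaturated n-octanol and DPBS (0.1 M, pH 7.4) by vortexing 60 s and centrifuging at 4000 rpm for 2 min. The octanol phase was washed with fresh DPBS three times, then re-partitioned against fresh DPBS in four successive sets. Triplicate aliquots of each phase were gamma-counted. LogP7.4 = log[(octanol counts×20)/DPBS counts].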
# FAAH [6] = target: T2, FAAH; details: cited from earlier work
# [7] = tested on: FAAH relative to other serine hydrolases; details: competitive ABPP; ref [20],[21]; cited from earlier work
# [8] = rats; ref [20],[21]; cited from earlier work
# [9] = 10 min, blocked: 4 1 mg/kg oral 1 h prior
# [10] = 10 min post injection, baseline
# [11] = 60 min, blocked: 4 1 mg/kg oral 1 h prior
# [12] = 60 min post injection, baseline
# [13] = 90 min, blocked: 4 1 mg/kg oral 1 h prior
# [14] = 90 min, pretreatment with 4 1 mg/kg p.o.
# [15] = 90 min post injection, baseline
# [16] = biodistribution 90 min, baseline vs blocking
# Sequence of MDR1 (P08183 whole entry, species assumed): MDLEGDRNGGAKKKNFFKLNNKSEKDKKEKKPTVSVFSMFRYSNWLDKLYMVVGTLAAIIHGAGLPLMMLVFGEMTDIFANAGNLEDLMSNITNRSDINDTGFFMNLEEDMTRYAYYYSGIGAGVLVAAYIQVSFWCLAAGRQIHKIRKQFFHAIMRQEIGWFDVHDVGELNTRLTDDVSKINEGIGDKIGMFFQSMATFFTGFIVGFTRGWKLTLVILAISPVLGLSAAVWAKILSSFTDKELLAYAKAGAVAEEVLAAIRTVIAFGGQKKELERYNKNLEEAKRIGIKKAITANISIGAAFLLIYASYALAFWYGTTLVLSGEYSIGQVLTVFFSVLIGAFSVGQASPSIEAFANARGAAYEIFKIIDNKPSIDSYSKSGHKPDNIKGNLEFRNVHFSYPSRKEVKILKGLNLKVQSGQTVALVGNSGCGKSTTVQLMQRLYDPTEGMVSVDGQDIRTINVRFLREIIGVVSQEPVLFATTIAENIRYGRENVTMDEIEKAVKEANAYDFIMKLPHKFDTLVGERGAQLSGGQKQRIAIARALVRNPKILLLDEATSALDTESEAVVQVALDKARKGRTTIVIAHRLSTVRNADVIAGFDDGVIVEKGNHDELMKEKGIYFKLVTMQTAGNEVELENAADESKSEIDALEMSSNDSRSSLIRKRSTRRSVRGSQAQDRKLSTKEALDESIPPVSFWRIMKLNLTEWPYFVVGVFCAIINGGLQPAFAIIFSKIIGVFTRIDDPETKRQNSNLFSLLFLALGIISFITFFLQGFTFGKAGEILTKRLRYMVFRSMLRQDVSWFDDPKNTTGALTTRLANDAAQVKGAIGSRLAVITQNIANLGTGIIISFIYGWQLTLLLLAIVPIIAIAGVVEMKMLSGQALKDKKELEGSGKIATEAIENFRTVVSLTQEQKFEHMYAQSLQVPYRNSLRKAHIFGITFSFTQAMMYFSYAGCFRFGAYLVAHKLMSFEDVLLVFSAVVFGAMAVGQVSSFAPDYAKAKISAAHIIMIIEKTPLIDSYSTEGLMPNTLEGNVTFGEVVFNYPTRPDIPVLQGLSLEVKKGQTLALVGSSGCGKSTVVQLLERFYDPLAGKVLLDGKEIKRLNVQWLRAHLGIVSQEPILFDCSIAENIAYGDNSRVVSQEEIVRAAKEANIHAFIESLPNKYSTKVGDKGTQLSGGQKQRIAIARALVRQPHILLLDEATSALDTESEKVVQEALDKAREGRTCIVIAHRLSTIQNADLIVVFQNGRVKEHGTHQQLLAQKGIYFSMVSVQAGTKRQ
structure (smiles),measurement,setting,value
"O=C(Nc1cccnn1)N1CCC(=Cc2cccc(Oc3ccc(OCCF)cn3)c2)CC1 [PF-9811, 4-(3-((5-(2-fluoroethoxy)pyridin-2-yl)oxy)benzylidene)-N-(pyridazin-3-yl)piperidine-1-carboxamide]",FAAH inhibition in brain in vivo,FAAH [1],completely inhibited
same,off-targets among brain serine hydrolases in vivo,FAAH [1],no detectable off-targets
same,Papp A→B,[2],18.2 ×10⁻⁶ cm/s
same,efflux ratio,MDR1,2.52
same,IC50,FAAH [3],16 nM
same,fold less potent than parent 4,"FAAH [3]; FAAH, competitive ABPP, mouse brain proteome",5 fold
O=C(Nc1cccnn1)N1CCC(=Cc2cccc(Oc3ccc(OCC[18F])cn3)c2)CC1 [[^18F]PF-9811],"SUV±standard deviation, Bone",FAAH [4]; [9],0.332±0.010 SUV
same,"SUV±standard deviation, Blood",FAAH [4]; [9],1.031±0.069 SUV
same,"SUV±standard deviation, Brain stem",FAAH [4]; [9],0.313±0.011 SUV
same,"SUV±standard deviation, Cerebellum",FAAH [4]; [9],0.291±0.008 SUV
same,"SUV±standard deviation, Cortex",FAAH [4]; [9],0.265±0.014 SUV
same,"SUV±standard deviation, Hippocampus",FAAH [4]; [9],0.282±0.014 SUV
same,"SUV±standard deviation, Hypothalamus",FAAH [4]; [9],0.351±0.024 SUV
same,"SUV±standard deviation, Liver",FAAH [4]; [9],7.725±0.701 SUV
same,"SUV±standard deviation, Rest of brain",FAAH [4]; [9],0.294±0.018 SUV
same,"SUV±standard deviation, Striatum",FAAH [4]; [9],0.309±0.028 SUV
same,"SUV±standard deviation, Thalamus",FAAH [4]; [9],0.304±0.020 SUV
same,"SUV±standard deviation, Bone",FAAH [4]; [10],0.180±0.001 SUV
same,"SUV±standard deviation, Blood",FAAH [4]; [10],0.224±0.070 SUV
same,"SUV±standard deviation, Brain stem",FAAH [4]; [10],0.319±0.029 SUV
same,"SUV±standard deviation, Cerebellum",FAAH [4]; [10],0.666±0.017 SUV
same,"SUV±standard deviation, Cortex",FAAH [4]; [10],0.596±0.030 SUV
same,"SUV±standard deviation, Hippocampus",FAAH [4]; [10],0.579±0.018 SUV
same,"SUV±standard deviation, Hypothalamus",FAAH [4]; [10],0.410±0.027 SUV
same,"SUV±standard deviation, Liver",FAAH [4]; [10],14.179±3.336 SUV
same,"SUV±standard deviation, Rest of brain",FAAH [4]; [10],0.471±0.038 SUV
same,"SUV±standard deviation, Striatum",FAAH [4]; [10],0.427±0.021 SUV
same,"SUV±standard deviation, Thalamus",FAAH [4]; [10],0.382±0.051 SUV
same,"SUV±standard deviation, Bone",FAAH [4]; [11],0.391±0.088 SUV
same,"SUV±standard deviation, Blood",FAAH [4]; [11],0.747±0.191 SUV
same,"SUV±standard deviation, Brain stem",FAAH [4]; [11],0.264± 0.076 SUV
same,"SUV±standard deviation, Cerebellum",FAAH [4]; [11],0.248± 0.076 SUV
same,"SUV±standard deviation, Cortex",FAAH [4]; [11],0.219±0.068 SUV
same,"SUV±standard deviation, Hippocampus",FAAH [4]; [11],0.233±0.076 SUV
same,"SUV±standard deviation, Hypothalamus",FAAH [4]; [11],0.260± 0.088 SUV
same,"SUV±standard deviation, Liver",FAAH [4]; [11],4.488±1.343 SUV
same,"SUV±standard deviation, Rest of brain",FAAH [4]; [11],0.239±0.071 SUV
same,"SUV±standard deviation, Striatum",FAAH [4]; [11],0.255±0.082 SUV
same,"SUV±standard deviation, Thalamus",FAAH [4]; [11],0.251±0.074 SUV
same,"SUV±standard deviation, Bone",FAAH [4]; [12],0.133±0.058 SUV
same,"SUV±standard deviation, Blood",FAAH [4]; [12],0.063±0.012 SUV
same,"SUV±standard deviation, Brain stem",FAAH [4]; [12],0.331±0.041 SUV
same,"SUV±standard deviation, Cerebellum",FAAH [4]; [12],0.751±0.094 SUV
same,"SUV±standard deviation, Cortex",FAAH [4]; [12],0.674±0.109 SUV
same,"SUV±standard deviation, Hippocampus",FAAH [4]; [12],0.673±0.118 SUV
same,"SUV±standard deviation, Hypothalamus",FAAH [4]; [12],0.426± 0.045 SUV
same,"SUV±standard deviation, Liver",FAAH [4]; [12],17.346±4.789 SUV
same,"SUV±standard deviation, Rest of brain",FAAH [4]; [12],0.555±0.081 SUV
same,"SUV±standard deviation, Striatum",FAAH [4]; [12],0.441±0.073 SUV
same,"SUV±standard deviation, Thalamus",FAAH [4]; [12],0.374±0.045 SUV
same,"SUV±standard deviation, Bone",FAAH [4]; [13],0.472±0.133 SUV
same,"SUV±standard deviation, Blood",FAAH [4]; [13],0.703±0.117 SUV
same,"SUV±standard deviation, Brain stem",FAAH [4]; [13],0.246± 0.050 SUV
same,"SUV±standard deviation, Cerebellum",FAAH [4]; [13],0.249± 0.065 SUV
same,"SUV±standard deviation, Cortex",FAAH [4]; [13],0.216±0.055 SUV
same,"SUV±standard deviation, Hippocampus",FAAH [4]; [13],0.234±0.061 SUV
same,"SUV±standard deviation, Hypothalamus",FAAH [4]; [13],0.257±0.079 SUV
same,"SUV±standard deviation, Liver",FAAH [4]; [13],4.165±0.664 SUV
same,"SUV±standard deviation, Rest of brain",FAAH [4]; [13],0.231±0.055 SUV
same,"SUV±standard deviation, Striatum",FAAH [4]; [13],0.240±0.065 SUV
same,"SUV±standard deviation, Thalamus",FAAH [4]; [13],0.238±0.058 SUV
same,increase in signal in the blood on blocking,FAAH [4]; [14],12 fold
same,reduction of signal in the liver on blocking,FAAH [4]; [14],74%
same,"SUV±standard deviation, Bone",FAAH [4]; [15],0.159±0.001 SUV
same,"SUV±standard deviation, Blood",FAAH [4]; [15],0.061±0.009 SUV
same,"SUV±standard deviation, Brain stem",FAAH [4]; [15],0.391± 0.040 SUV
same,"SUV±standard deviation, Cerebellum",FAAH [4]; [15],0.857±0.144 SUV
same,"SUV±standard deviation, Cortex",FAAH [4]; [15],0.789±0.096 SUV
same,"SUV±standard deviation, Hippocampus",FAAH [4]; [15],0.770±0.126 SUV
same,"SUV±standard deviation, Hypothalamus",FAAH [4]; [15],0.545±0.126 SUV
same,"SUV±standard deviation, Liver",FAAH [4]; [15],16.116±4.670 SUV
same,"SUV±standard deviation, Rest of brain",FAAH [4]; [15],0.612±0.088 SUV
same,"SUV±standard deviation, Striatum",FAAH [4]; [15],0.573±0.081 SUV
same,"SUV±standard deviation, Thalamus",FAAH [4]; [15],0.544± 0.063 SUV
same,"specific to non-specific binding ratio, cerebellum",FAAH [4]; [16],2.4
same,"specific to non-specific binding ratio, cortex",FAAH [4]; [16],2.6
same,"specific to non-specific binding ratio, hippocampus",FAAH [4]; [16],2.3
same,uptake in rat brain (SUV),"FAAH [4]; biodistribution, 90 min, baseline",~0.8 SUV
same,defluorination (as determined by bone uptake),FAAH [4]; rats,minimal
same,"decreased uptake in blocking experiments, hippocampus","FAAH [5]; PET, end of 90 min, 4 1 mg/kg p.o. 1 h prior",~40%
same,"PET uptake (SUV), hippocampus and cortex","FAAH [5]; baseline, 90 min",~0.8 SUV
same,logP7.4,log P7.4 measurement,3.14±0.02 and 3.14
O=C(Nc1cccnn1)N1CCC(=Cc2cccc(Oc3ccc(C(F)(F)F)cn3)c2)CC1 [compound 4],FAAH inhibition at blocking dose,"FAAH [6]; p.o. 1.0 mg/kg, ref [20]",fully inhibit
same,"duration of sustained inhibition of brain FAAH activity, maximal elevations of brain AEA and efficacy in rat models of acute inflammatory pain","FAAH [6]; single oral administration 1 mg/kg, ref [15],[20]",at least 24 h
same,selectivity for FAAH relative to other serine hydrolases,[7],exquisite selectivity
same,oral bioavailability,[8],88%
